Measurements from ChEMBL document CHEMBL1759994, “The discovery and synthesis of potent zwitterionic inhibitors of renin” (Bioorg Med Chem Lett, 2011).

Experiments:
Renin [1] = target: T1, Renin (Homo sapiens, UniProt P00797); assay: Inhibition of human recombinant renin in PBS buffer using tetradecapeptide at pH 7.4
T1 sequence (P00797 whole entry): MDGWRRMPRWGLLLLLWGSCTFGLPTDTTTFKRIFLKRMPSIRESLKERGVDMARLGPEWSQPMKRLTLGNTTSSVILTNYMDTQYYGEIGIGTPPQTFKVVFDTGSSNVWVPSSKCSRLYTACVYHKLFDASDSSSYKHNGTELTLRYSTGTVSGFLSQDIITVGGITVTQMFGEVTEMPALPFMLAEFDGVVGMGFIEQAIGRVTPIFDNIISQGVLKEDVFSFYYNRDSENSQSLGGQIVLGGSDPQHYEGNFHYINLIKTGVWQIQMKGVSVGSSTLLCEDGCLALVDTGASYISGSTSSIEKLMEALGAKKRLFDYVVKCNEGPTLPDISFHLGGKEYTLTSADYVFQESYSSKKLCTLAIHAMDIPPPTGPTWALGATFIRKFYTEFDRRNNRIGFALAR

Cytochrome P450 3A4 [2] = target: T2, Cytochrome P450 3A4 (Homo sapiens, UniProt P08684); assay: Inhibition of human CYP3A4 in human liver microsomes assessed as formation of 6beta-hydroxy-testosterone using testosterone as substrate by high throughput mass spectrometry in absence of NADPH; type: ADME, Microsome
T2 sequence (P08684 whole entry): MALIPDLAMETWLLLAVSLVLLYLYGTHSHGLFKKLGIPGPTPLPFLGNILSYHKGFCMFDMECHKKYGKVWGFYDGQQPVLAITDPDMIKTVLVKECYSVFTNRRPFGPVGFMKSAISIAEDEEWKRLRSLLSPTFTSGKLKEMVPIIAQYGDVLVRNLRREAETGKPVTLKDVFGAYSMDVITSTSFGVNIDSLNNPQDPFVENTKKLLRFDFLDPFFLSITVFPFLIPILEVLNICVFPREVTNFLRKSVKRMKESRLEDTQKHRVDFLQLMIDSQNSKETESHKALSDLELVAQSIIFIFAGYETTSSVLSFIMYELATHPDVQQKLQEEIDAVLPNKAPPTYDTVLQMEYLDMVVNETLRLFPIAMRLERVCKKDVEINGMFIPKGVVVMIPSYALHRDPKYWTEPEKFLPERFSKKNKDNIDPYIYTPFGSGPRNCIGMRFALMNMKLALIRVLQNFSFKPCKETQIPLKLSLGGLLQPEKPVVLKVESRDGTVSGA

Renin [3] = target: T1, Renin; assay: Inhibition of human recombinant renin in human citreated-plasma
CYP3A4 = CYP3A4 (Homo sapiens, UniProt P08684); assay: Ratio of IC50 for human CYP3A4 in absence of NADPH to IC50 for human CYP3A4 preincubated for 30 mins in presence of NADPH; details: read-out: Ratio IC50
CYP3A4, sequence (P08684 whole entry): as above

Cytochrome P450 3A4 [4] = target: T2, Cytochrome P450 3A4; assay: Inhibition of human CYP3A4 in human liver microsomes assessed as formation of 6beta-hydroxy-testosterone using testosterone as substrate by high throughput mass spectrometry preincubated for 30 mins in presence of NADPH; type: ADME, Microsome
[5] = target: Voltage-gated inwardly rectifying potassium channel KCNH2 (Homo sapiens, UniProt Q12809); assay: Binding affinity to human ERG
Voltage-gated inwardly rectifying potassium channel KCNH2, sequence (Q12809 whole entry): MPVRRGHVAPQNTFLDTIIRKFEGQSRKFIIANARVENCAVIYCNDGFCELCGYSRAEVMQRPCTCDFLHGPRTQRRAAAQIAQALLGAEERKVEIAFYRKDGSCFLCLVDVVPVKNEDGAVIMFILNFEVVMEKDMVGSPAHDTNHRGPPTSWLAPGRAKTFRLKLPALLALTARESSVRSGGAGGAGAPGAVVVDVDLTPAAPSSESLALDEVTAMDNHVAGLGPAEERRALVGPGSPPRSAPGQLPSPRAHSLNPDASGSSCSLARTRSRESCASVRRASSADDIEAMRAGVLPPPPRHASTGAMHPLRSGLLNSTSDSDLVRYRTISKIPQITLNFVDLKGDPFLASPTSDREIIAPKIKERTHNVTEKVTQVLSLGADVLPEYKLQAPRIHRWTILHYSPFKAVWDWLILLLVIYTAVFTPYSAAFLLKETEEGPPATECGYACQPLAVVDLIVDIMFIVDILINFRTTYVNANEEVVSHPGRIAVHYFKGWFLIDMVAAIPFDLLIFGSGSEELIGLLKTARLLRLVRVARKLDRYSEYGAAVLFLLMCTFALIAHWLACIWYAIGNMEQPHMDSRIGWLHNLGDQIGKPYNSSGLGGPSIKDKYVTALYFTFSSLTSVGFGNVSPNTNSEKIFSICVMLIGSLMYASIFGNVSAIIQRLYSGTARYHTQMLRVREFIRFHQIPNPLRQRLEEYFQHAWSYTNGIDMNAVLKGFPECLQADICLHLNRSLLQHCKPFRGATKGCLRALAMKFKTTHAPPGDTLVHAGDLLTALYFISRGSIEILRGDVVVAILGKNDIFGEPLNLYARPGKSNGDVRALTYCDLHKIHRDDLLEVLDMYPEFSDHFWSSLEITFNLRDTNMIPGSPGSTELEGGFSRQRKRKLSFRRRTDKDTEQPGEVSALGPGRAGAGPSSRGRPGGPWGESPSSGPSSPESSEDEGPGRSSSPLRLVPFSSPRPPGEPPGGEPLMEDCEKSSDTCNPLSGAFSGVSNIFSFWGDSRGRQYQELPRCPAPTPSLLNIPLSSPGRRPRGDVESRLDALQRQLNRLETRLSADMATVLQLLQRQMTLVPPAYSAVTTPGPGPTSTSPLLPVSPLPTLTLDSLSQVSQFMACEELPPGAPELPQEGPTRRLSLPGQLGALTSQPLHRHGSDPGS

[6] = AUC (0 to 24 hrs) in Sprague-Dawley rat at 30 mg/kg, po as 0.5% methocel suspension; type: ADME, organism-based; parameters: time < 24 hr, dose 30 mg/kg, route oral; details: plasma
Blood [7] = assay: Metabolic stability in Sprague-Dawley rat whole blood assessed as conversion to (1R,2R)-2-((3-(((3R,4S)-N-cyclopropyl-4-(4-(2-(2,6-dichloro-4-methylphenoxy)ethoxy)phenyl)piperidine-3-carboxamido)methyl)-5-(3-methoxypropyl)phenoxy)methyl)cyclopropanecarboxylic acid after 20 mins; type: ADME, tissue-based
Summary of the method: (§1)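 Prodrugs were incubated for 20 min in rat or human whole blood, or in rat or human liver S9 fraction (n = 2). The read-out was % conversion to the parent carboxylic acid.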

Blood [8] = assay: Metabolic stability in human whole blood assessed as conversion to (1R,2R)-2-((3-(((3R,4S)-N-cyclopropyl-4-(4-(2-(2,6-dichloro-4-methylphenoxy)ethoxy)phenyl)piperidine-3-carboxamido)methyl)-5-(3-methoxypropyl)phenoxy)methyl)cyclopropanecarboxylic acid after 20 mins; type: ADME, tissue-based; summary of the method: as §1
Liver [9] = assay: Metabolic stability in Sprague-Dawley rat liver S9 fraction assessed as conversion to (1R,2R)-2-((3-(((3R,4S)-N-cyclopropyl-4-(4-(2-(2,6-dichloro-4-methylphenoxy)ethoxy)phenyl)piperidine-3-carboxamido)methyl)-5-(3-methoxypropyl)phenoxy)methyl)cyclopropanecarboxylic acid after 20 mins; type: ADME, subcellular; details: s9, 20 min; summary of the method: as §1
Liver [10] = assay: Metabolic stability in human liver S9 fraction assessed as conversion to (1R,2R)-2-((3-(((3R,4S)-N-cyclopropyl-4-(4-(2-(2,6-dichloro-4-methylphenoxy)ethoxy)phenyl)piperidine-3-carboxamido)methyl)-5-(3-methoxypropyl)phenoxy)methyl)cyclopropanecarboxylic acid after 20 mins; type: ADME, subcellular; details: s9, 20 min; summary of the method: as §1
[11] = AUC (0 to 24 hrs) in Sprague-Dawley rat at 20 mg/kg, po as 0.5% methocel suspension; type: ADME, organism-based; parameters: time < 24 hr, dose 20 mg/kg, route oral; details: plasma
[12] = Oral bioavailability in Sprague-Dawley rat at 30 mg/kg as 0.5% methocel suspension; type: ADME, organism-based; details: in vivo
[13] = Clearance in Sprague-Dawley rat at 30 mg/kg, po in 0.5% methocel and 3 to 5 mg/kg, iv in 60% PEG 200; details: in vivo

SMILES	IC50 (Renin [1])	IC50 (Cytochrome P450 3A4 [2])	IC50 (Renin [3])	IC50 shift (CYP3A4)	IC50 (Cytochrome P450 3A4 [4])	Ki [5]	AUC(0-t) at 24 h [6]	Activity (Blood [7])	Activity (Blood [8])	Activity (Liver [9])	Activity (Liver [10])	AUC(0-t) at 24 h [11]	bioavailability [12]	clearance [13]
COCCCc1cc(CN(C(=O)[C@H]2CNCC[C@@H]2c2ccc(OCCOc3c(Cl)cc(C)cc3Cl)cc2)C2CC2)cc(OCC2(CC#N)CC2)c1	0.028 nM	19600 nM	10.9 nM	14.1	1400 nM	60 nM								
COCCCc1cc(CN(C(=O)[C@H]2CNCC[C@@H]2c2ccc(OCCOc3c(Cl)cc(C)cc3Cl)cc2)C2CC2)cc(OCCOC)c1		21600 nM			2400 nM	80 nM								
COCCCc1cc(CN(C(=O)[C@H]2CNCC[C@@H]2c2ccc(OCCOc3c(Cl)cc(C)cc3Cl)cc2)C2CC2)cc(OCCN(C)C)c1		22700 nM			1400 nM	180 nM								
COCCCc1cc(CN(C(=O)[C@H]2CNCC[C@@H]2c2ccc(OCCOc3c(Cl)cc(C)cc3Cl)cc2)C2CC2)cc(OCCCNS(C)(=O)=O)c1	0.028 nM		2.9 nM			80 nM								
CCNC(=O)NCCCOc1cc(CCCOC)cc(CN(C(=O)[C@H]2CNCC[C@@H]2c2ccc(OCCOc3c(Cl)cc(C)cc3Cl)cc2)C2CC2)c1	0.022 nM	6300 nM	3.3 nM	2.6	2400 nM	150 nM								
COCCCc1cc(CN(C(=O)[C@H]2CNCC[C@@H]2c2ccc(OCCOc3c(Cl)cc(C)cc3Cl)cc2)C2CC2)cc(OCC(C)(C)O)c1		> 50000 nM			5600 nM	130 nM								
COCCCc1cc(CN(C(=O)[C@H]2CNCC[C@@H]2c2ccc(OCCOc3c(Cl)cc(C)cc3Cl)cc2)C2CC2)cc(OC[C@H]2C[C@@H]2C(=O)OCC(=O)N(C)C)c1						200 nM	3.5 µM·h	100%	1%	66%				
CCOC(=O)OC(C)OC(=O)[C@H]1C[C@@H]1COc1cc(CCCOC)cc(CN(C(=O)[C@H]2CNCC[C@@H]2c2ccc(OCCOc3c(Cl)cc(C)cc3Cl)cc2)C2CC2)c1 (stereo partly specified)								100%	38%	81%	90%			
COCCCc1cc(CN(C(=O)[C@H]2CNCC[C@@H]2c2ccc(OCCOc3c(Cl)cc(C)cc3Cl)cc2)C2CC2)cc(OC[C@H]2C[C@@H]2C(=O)OCOC(=O)C(C)(C)C)c1						40 nM	0.2 µM·h	100%	56%	83%	95%			
COCCCc1cc(CN(C(=O)[C@H]2CN(C(=O)OCc3oc(=O)oc3C)CC[C@@H]2c2ccc(OCCOc3c(Cl)cc(C)cc3Cl)cc2)C2CC2)cc(OC[C@H]2C[C@@H]2C(=O)O)c1						3700 nM		93%	11%	98%	99%	0.2 µM·h		
COCCCc1cc(CN(C(=O)[C@H]2CNCC[C@@H]2c2ccc(OCCOc3c(Cl)cc(C)cc3Cl)cc2)C2CC2)cc(OCC2(CC(=O)O)CC2)c1	0.04 nM	> 50000 nM			> 50000 nM	1000 nM	0.2 µM·h						2%	49 mL/min/kg
COCCCc1cc(CN(C(=O)[C@H]2CNCC[C@@H]2c2ccc(OCCOc3c(Cl)cc(C)cc3Cl)cc2)C2CC2)cc(OCC(C)(C)C(=O)O)c1	0.06 nM	> 50000 nM	29.6 nM		> 50000 nM	600 nM	1.1 µM·h						9%	44 mL/min/kg
COCCCc1cc(CN(C(=O)[C@H]2CNCC[C@@H]2c2ccc(OCCOc3c(Cl)cc(C)cc3Cl)cc2)C2CC2)cc(OCCC(C)(C)C(=O)O)c1	0.02 nM	> 50000 nM	9 nM		> 50000 nM	400 nM	2.1 µM·h						13%	43 mL/min/kg
COCCCc1cc(CN(C(=O)[C@H]2CNCC[C@@H]2c2ccc(OCCOc3c(Cl)cc(C)cc3Cl)cc2)C2CC2)cc(OCCCC(C)(C)C(=O)O)c1	0.01 nM	> 50000 nM	6.1 nM		> 50000 nM	200 nM	16 µM·h						22%	9.7 mL/min/kg
CCC(CC)(CCOc1cc(CCCOC)cc(CN(C(=O)[C@H]2CNCC[C@@H]2c2ccc(OCCOc3c(Cl)cc(C)cc3Cl)cc2)C2CC2)c1)C(=O)O		> 50000 nM			> 50000 nM	400 nM	6.1 µM·h						26%	29 mL/min/kg
COCCCc1cc(CN(C(=O)[C@H]2CNCC[C@@H]2c2ccc(OCCOc3c(Cl)cc(C)cc3Cl)cc2)C2CC2)cc(OCCC2(C(=O)O)CCCC2)c1	0.01 nM	> 50000 nM	12.4 nM		> 50000 nM	500 nM	3.3 µM·h						15%	27 mL/min/kg
COCCCc1cc(CN(C(=O)[C@H]2CNCC[C@@H]2c2ccc(OCCOc3c(Cl)cc(C)cc3Cl)cc2)C2CC2)cc(OCC[C@](C)(OC)C(=O)O)c1	0.06 nM	> 50000 nM	2.1 nM		> 50000 nM	2300 nM	1.2 µM·h						3%	23 mL/min/kg
COCCCc1cc(CN(C(=O)[C@H]2CNCC[C@@H]2c2ccc(OCCOc3c(Cl)cc(C)cc3Cl)cc2)C2CC2)cc(OC[C@H]2C[C@@H]2C(=O)NS(C)(=O)=O)c1	0.01 nM	> 50000 nM	2.1 nM		> 50000 nM	500 nM							0%	26 mL/min/kg
COCCCc1cc(CN(C(=O)[C@H]2CNCC[C@@H]2c2ccc(OCCOc3c(Cl)cc(C)cc3Cl)cc2)C2CC2)cc(OCC2(Cc3nn[nH]n3)CC2)c1		> 50000 nM	5.3 nM		> 50000 nM	500 nM							0%	46 mL/min/kg
